Experimental data: ChEMBL document CHEMBL3576803, “Antimicrobial Phenolic Bisabolanes and Related Derivatives from Penicillium aculeatum SD-321, a Deep Sea Sediment-Derived Fungus” (J Nat Prod, 2015)
In brackets after ≈: the same amount, converted by molar mass.

Tests used:
[1] = Toxicity in brine shrimp; type: organism-based; settings: artemia salina, in vivo; read-out: LD50 (the source's name)
Aeromonas hydrophila = assay: Antibacterial activity against Aeromonas hydrophila QDIO-1 by microplate assay; type: functional
Vibrio harveyi = assay: Antibacterial activity against Vibrio harveyi QDIO-7 by microplate assay; type: functional
Escherichia coli = assay: Antibacterial activity against Escherichia coli EMBLC-1 by microplate assay; type: functional
[2] = system: Colletotrichum gloeosporioides; assay: Antifungal activity against Colletotrichum gloeosporioides QDAU-2 by microplate assay; type: functional
Method in brief: (§1)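 Phytopathogenic fungal strains came from a research group at Qingdao Agricultural University and are kept at the Key Laboratory of Experimental Marine Biology, Institute of Oceanology, CAS. Tested by microplate assay with amphotericin B as the positive control.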

Staphylococcus aureus = assay: Antibacterial activity against Staphylococcus aureus EMBLC-2 by microplate assay; type: functional
Vibrio alginolyticus = assay: Antibacterial activity against Vibrio alginolyticus QDIO-5 by microplate assay; type: functional
Vibrio parahaemolyticus = assay: Antibacterial activity against Vibrio parahaemolyticus QDIO-8 by microplate assay; type: functional
Gaeumannomyces graminis = assay: Antifungal activity against Gaeumannomyces graminis QDAU-3 by microplate assay; type: functional; method in brief: as §1
Vibrio anguillarum = assay: Antibacterial activity against Vibrio anguillarum QDIO-6 by microplate assay; type: functional
Edwardsiella tarda = assay: Antibacterial activity against Edwardsiella tarda QDIO-2 by microplate assay; type: functional
Pseudomonas aeruginosa = assay: Antibacterial activity against Pseudomonas aeruginosa QDIO-4 by microplate assay; type: functional
Micrococcus luteus = assay: Antibacterial activity against Micrococcus luteus QDIO-3 by microplate assay; type: functional
Alternaria brassicae = assay: Antifungal activity against Alternaria brassicae QDAU-1 by microplate assay; type: functional; method in brief: as §1

CC(C)CCC[C@](C)(O)c1ccc(COC(=O)c2ccc([C@@](C)(O)CCCC(C)C)c(O)c2)cc1O
LC50 [1]: > 10 µg/mL | MIC (Aeromonas hydrophila): > 32 µg/mL | MIC (Vibrio harveyi): > 32 µg/mL | MIC (Escherichia coli): > 32 µg/mL | MIC [2]: > 32 µg/mL | MIC (Staphylococcus aureus): > 32 µg/mL | MIC (Vibrio alginolyticus): > 32 µg/mL | MIC (Vibrio parahaemolyticus): 32 µg/mL (≈ 63.9 µM) | MIC (Gaeumannomyces graminis): > 32 µg/mL | MIC (Vibrio anguillarum): > 32 µg/mL | MIC (Edwardsiella tarda): 8 µg/mL (≈ 16 µM) | MIC (Pseudomonas aeruginosa): > 32 µg/mL | MIC (Micrococcus luteus): > 32 µg/mL | MIC (Alternaria brassicae): 32 µg/mL (≈ 63.9 µM)

Cc1cc(O)cc(Oc2cc(C)cc(OCc3ccc([C@@](C)(O)CCCC(C)C)c(O)c3)c2)c1
LC50 [1]: > 10 µg/mL | MIC (Aeromonas hydrophila): > 32 µg/mL | MIC (Vibrio harveyi): > 32 µg/mL | MIC (Escherichia coli): > 32 µg/mL | MIC [2]: > 32 µg/mL | MIC (Staphylococcus aureus): > 32 µg/mL | MIC (Vibrio alginolyticus): 2 µg/mL (≈ 4.3 µM) | MIC (Vibrio parahaemolyticus): > 32 µg/mL | MIC (Gaeumannomyces graminis): 32 µg/mL (≈ 68.9 µM) | MIC (Vibrio anguillarum): > 32 µg/mL | MIC (Edwardsiella tarda): > 32 µg/mL | MIC (Pseudomonas aeruginosa): 32 µg/mL (≈ 68.9 µM) | MIC (Micrococcus luteus): 1 µg/mL (≈ 2.15 µM) | MIC (Alternaria brassicae): 0.5 µg/mL (≈ 1.08 µM)

C[C@@H]1[C@H](O)[C@@H](C)/C=C/C=C/C=C/C=C/C=C/C=C/C=C/[C@H](O[C@@H]2O[C@H](C)[C@@H](O)[C@H](N)[C@@H]2O)C[C@@H]2O[C@](O)(C[C@@H](O)C[C@@H](O)[C@H](O)CC[C@@H](O)C[C@@H](O)CC(=O)O[C@H]1C)C[C@H](O)[C@H]2C(=O)O [AMPHOTERICIN B]
MIC [2]: 32 µg/mL (≈ 34.6 µM) | MIC (Gaeumannomyces graminis): 64 µg/mL (≈ 69.3 µM) | MIC (Alternaria brassicae): 32 µg/mL (≈ 34.6 µM)

C=C(CCCC(C)C)c1ccc(C(=O)O)cc1O
LC50 [1]: > 10 µg/mL | MIC (Aeromonas hydrophila): > 32 µg/mL | MIC (Vibrio harveyi): 4 µg/mL (≈ 16.1 µM) | MIC (Escherichia coli): > 32 µg/mL | MIC [2]: > 32 µg/mL | MIC (Staphylococcus aureus): 32 µg/mL (≈ 129 µM) | MIC (Vibrio alginolyticus): > 32 µg/mL | MIC (Vibrio parahaemolyticus): 32 µg/mL (≈ 129 µM) | MIC (Gaeumannomyces graminis): 0.5 µg/mL (≈ 2.01 µM) | MIC (Vibrio anguillarum): > 32 µg/mL | MIC (Edwardsiella tarda): > 32 µg/mL | MIC (Pseudomonas aeruginosa): > 32 µg/mL | MIC (Micrococcus luteus): > 32 µg/mL | MIC (Alternaria brassicae): > 32 µg/mL

Cc1ccc([C@@]2(C)CCC(=O)O2)c(O)c1
LC50 [1]: > 10 µg/mL | MIC (Aeromonas hydrophila): > 32 µg/mL | MIC (Vibrio harveyi): 4 µg/mL (≈ 19.4 µM) | MIC (Escherichia coli): 32 µg/mL (≈ 155 µM) | MIC [2]: 32 µg/mL (≈ 155 µM) | MIC (Staphylococcus aureus): 32 µg/mL (≈ 155 µM) | MIC (Vibrio alginolyticus): > 32 µg/mL | MIC (Vibrio parahaemolyticus): > 32 µg/mL | MIC (Gaeumannomyces graminis): 32 µg/mL (≈ 155 µM) | MIC (Vibrio anguillarum): > 32 µg/mL | MIC (Edwardsiella tarda): > 32 µg/mL | MIC (Pseudomonas aeruginosa): > 32 µg/mL | MIC (Micrococcus luteus): > 32 µg/mL | MIC (Alternaria brassicae): > 32 µg/mL

O=C(N[C@H](CO)[C@H](O)c1ccc([N+](=O)[O-])cc1)C(Cl)Cl [CHLORAMPHENICOL]
MIC (Aeromonas hydrophila): 4 µg/mL (≈ 12.4 µM) | MIC (Vibrio harveyi): 4 µg/mL (≈ 12.4 µM) | MIC (Escherichia coli): 4 µg/mL (≈ 12.4 µM) | MIC (Staphylococcus aureus): 0.5 µg/mL (≈ 1.55 µM) | MIC (Vibrio alginolyticus): 0.5 µg/mL (≈ 1.55 µM) | MIC (Vibrio parahaemolyticus): 0.5 µg/mL (≈ 1.55 µM) | MIC (Vibrio anguillarum): 0.5 µg/mL (≈ 1.55 µM) | MIC (Edwardsiella tarda): 8 µg/mL (≈ 24.8 µM) | MIC (Pseudomonas aeruginosa): 8 µg/mL (≈ 24.8 µM) | MIC (Micrococcus luteus): 8 µg/mL (≈ 24.8 µM)

C/C(=C\CCC(C)C)c1ccc(Cc2c(C)cc(Oc3cc(C)cc(O)c3)cc2O)cc1O
LC50 [1]: > 10 µg/mL | MIC (Aeromonas hydrophila): > 32 µg/mL | MIC (Vibrio harveyi): > 32 µg/mL | MIC (Escherichia coli): 32 µg/mL (≈ 71.7 µM) | MIC [2]: 32 µg/mL (≈ 71.7 µM) | MIC (Staphylococcus aureus): > 32 µg/mL | MIC (Vibrio alginolyticus): 8 µg/mL (≈ 17.9 µM) | MIC (Vibrio parahaemolyticus): 32 µg/mL (≈ 71.7 µM) | MIC (Gaeumannomyces graminis): 32 µg/mL (≈ 71.7 µM) | MIC (Vibrio anguillarum): 32 µg/mL (≈ 71.7 µM) | MIC (Edwardsiella tarda): > 32 µg/mL | MIC (Pseudomonas aeruginosa): 4 µg/mL (≈ 8.96 µM) | MIC (Micrococcus luteus): 8 µg/mL (≈ 17.9 µM) | MIC (Alternaria brassicae): 32 µg/mL (≈ 71.7 µM)

C=C(C)CCC[C@](C)(O)c1ccc(C(=O)O)cc1O [11-DEHYDROSYDONIC ACID]
LC50 [1]: > 10 µg/mL | MIC (Aeromonas hydrophila): > 32 µg/mL | MIC (Vibrio harveyi): 4 µg/mL (≈ 15.1 µM) | MIC (Escherichia coli): > 32 µg/mL | MIC [2]: 32 µg/mL (≈ 121 µM) | MIC (Staphylococcus aureus): 32 µg/mL (≈ 121 µM) | MIC (Vibrio alginolyticus): > 32 µg/mL | MIC (Vibrio parahaemolyticus): 32 µg/mL (≈ 121 µM) | MIC (Gaeumannomyces graminis): > 32 µg/mL | MIC (Vibrio anguillarum): > 32 µg/mL | MIC (Edwardsiella tarda): > 32 µg/mL | MIC (Pseudomonas aeruginosa): > 32 µg/mL | MIC (Micrococcus luteus): 32 µg/mL (≈ 121 µM) | MIC (Alternaria brassicae): > 32 µg/mL

CC(C)C(O)CC[C@](C)(O)c1ccc(C(=O)O)cc1O (some centres undefined)
LC50 [1]: > 10 µg/mL | MIC (Aeromonas hydrophila): 32 µg/mL (≈ 113 µM) | MIC (Vibrio harveyi): 8 µg/mL (≈ 28.3 µM) | MIC (Escherichia coli): > 32 µg/mL | MIC [2]: > 32 µg/mL | MIC (Staphylococcus aureus): 32 µg/mL (≈ 113 µM) | MIC (Vibrio alginolyticus): > 32 µg/mL | MIC (Vibrio parahaemolyticus): 32 µg/mL (≈ 113 µM) | MIC (Gaeumannomyces graminis): > 32 µg/mL | MIC (Vibrio anguillarum): > 32 µg/mL | MIC (Edwardsiella tarda): > 32 µg/mL | MIC (Pseudomonas aeruginosa): > 32 µg/mL | MIC (Micrococcus luteus): > 32 µg/mL | MIC (Alternaria brassicae): > 32 µg/mL

CC(C)(O)CCC[C@](C)(O)c1ccc(C(=O)O)cc1O
LC50 [1]: > 10 µg/mL | MIC (Aeromonas hydrophila): 32 µg/mL (≈ 113 µM) | MIC (Vibrio harveyi): > 32 µg/mL | MIC (Escherichia coli): 32 µg/mL (≈ 113 µM) | MIC [2]: > 32 µg/mL | MIC (Staphylococcus aureus): > 32 µg/mL | MIC (Vibrio alginolyticus): > 32 µg/mL | MIC (Vibrio parahaemolyticus): 32 µg/mL (≈ 113 µM) | MIC (Gaeumannomyces graminis): > 32 µg/mL | MIC (Vibrio anguillarum): 32 µg/mL (≈ 113 µM) | MIC (Edwardsiella tarda): > 32 µg/mL | MIC (Pseudomonas aeruginosa): > 32 µg/mL | MIC (Micrococcus luteus): > 32 µg/mL | MIC (Alternaria brassicae): > 32 µg/mL

CC(C)CCC[C@](C)(O)c1ccc(C(=O)O)cc1O
LC50 [1]: > 10 µg/mL | MIC (Aeromonas hydrophila): > 32 µg/mL | MIC (Vibrio harveyi): 4 µg/mL (≈ 15 µM) | MIC (Escherichia coli): > 32 µg/mL | MIC [2]: 32 µg/mL (≈ 120 µM) | MIC (Staphylococcus aureus): 32 µg/mL (≈ 120 µM) | MIC (Vibrio alginolyticus): > 32 µg/mL | MIC (Vibrio parahaemolyticus): 4 µg/mL (≈ 15 µM) | MIC (Gaeumannomyces graminis): 0.5 µg/mL (≈ 1.88 µM) | MIC (Vibrio anguillarum): 32 µg/mL (≈ 120 µM) | MIC (Edwardsiella tarda): 32 µg/mL (≈ 120 µM) | MIC (Pseudomonas aeruginosa): > 32 µg/mL | MIC (Micrococcus luteus): > 32 µg/mL | MIC (Alternaria brassicae): > 32 µg/mL
